Reference: ChEMBL document CHEMBL4622996, “Discovery of Vixotrigine: A Novel Use-Dependent Sodium Channel Blocker for the Treatment of Trigeminal Neuralgia” (ACS Med Chem Lett, 2020)
The source made the active and inactive calls. No cut-off for these calls is given here.

What was measured:
[1] = Volume of distribution in steady state in monkey at 0.5 mg/kg, iv; format: ADME, organism-based, Macaca mulatta; details: rhesus monkey, in vivo, read-out: Vdss
Rattus norvegicus = assay: Antiinflammatory activity in complete Freund's adjuvant-induced knee joint rat model of subchronic inflammation assessed as inhibition of CFA-induced hypersensitivity to pain at 1 mg/kg, BID; format: functional, organism-based
Outline: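 CFA-induced knee joint model of subchronic inflammation; oral 1 mg/kg BID over a 5-day dosing period; reversal of hypersensitivity compared against celecoxib.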

[2] = Free plasma concentration in rat model of chronic constriction injury-induced neuropathic pain at 5 mg/kg, po BID administered 22 days post surgery and measured on day 8 at 0.5 hrs post-dose; format: ADME, organism-based; details: in vivo
Outline: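 Chronic constriction injury neuropathic pain model in rat; oral dosing at 0.5 or 5 mg/kg BID starting day 22; mechanical allodynia read after 6 and 8 days of dosing; gabapentin 30 mg/kg po BID as positive control. Free plasma levels sampled on day 8, 0.5 h postdose.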

[3] = Tmax in dog at 3 mg/kg, po; format: ADME, organism-based, Canis lupus familiaris; details: in vivo
[4] = Cmax in rat at 3 mg/kg, po; format: ADME, organism-based; set-up: dose 3 mg/kg, route oral; details: in vivo
[5] = Toxicity in rat assessed as sedation by measuring spontaneous locomotor activity at 100 to 300 mg/kg, po; format: organism-based; details: in vivo
Outline: (§1)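 Male rats, spontaneous locomotor activity test; oral doses 60, 100 or 300 mg/kg given 30 min before the session; plasma sampled 60 min postdose at 60 mg/kg.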

[6] = Toxicity in rat assessed as sedation by measuring spontaneous locomotor activity at 60 mg/kg, po; format: organism-based; details: in vivo; outline: as §1
Cytochrome P450 1A2 = target: T1, Cytochrome P450 1A2 (Homo sapiens, UniProt P05177); assay: Inhibition of CYP1A2 (unknown origin); format: ADME
T1 sequence (P05177 whole entry): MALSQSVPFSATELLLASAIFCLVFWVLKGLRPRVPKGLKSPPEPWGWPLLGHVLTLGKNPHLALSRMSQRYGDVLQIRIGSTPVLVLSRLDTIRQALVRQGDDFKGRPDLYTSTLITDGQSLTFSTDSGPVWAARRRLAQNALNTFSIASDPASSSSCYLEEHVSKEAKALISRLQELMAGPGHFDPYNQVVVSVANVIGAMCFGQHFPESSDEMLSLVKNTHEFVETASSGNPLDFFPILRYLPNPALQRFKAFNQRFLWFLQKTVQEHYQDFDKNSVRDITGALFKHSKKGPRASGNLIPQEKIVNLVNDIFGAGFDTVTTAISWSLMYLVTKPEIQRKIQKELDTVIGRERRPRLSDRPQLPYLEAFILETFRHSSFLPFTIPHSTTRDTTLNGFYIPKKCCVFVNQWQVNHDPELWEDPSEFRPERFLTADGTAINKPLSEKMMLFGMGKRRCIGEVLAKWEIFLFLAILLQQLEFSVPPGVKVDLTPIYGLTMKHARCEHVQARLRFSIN

[7] = Volume of distribution in steady state in dog at 0.5 mg/kg, iv; format: ADME, organism-based, Canis lupus familiaris; details: in vivo, read-out: Vdss
[8] = Cmax in dog at 3 mg/kg, po; format: ADME, organism-based, Canis lupus familiaris; set-up: dose 3 mg/kg, route oral; details: in vivo
[9] = target: Voltage-gated inwardly rectifying potassium channel KCNH2 (Homo sapiens, UniProt Q12809); assay: Inhibition of human ERG
[10] = Apparent permeability in dog MDCK cells at pH 7.4; format: ADME, cell-based, Canis lupus familiaris
Outline: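 MDCK cell monolayer permeability measured at pH 7.4, reported as apparent permeability in nm/s.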

Cytochrome P450 2A6 = target: T2, Cytochrome P450 2A6 (Homo sapiens, UniProt P11509); assay: Inhibition of CYP2A6 (unknown origin); format: ADME
T2 sequence (P11509 whole entry): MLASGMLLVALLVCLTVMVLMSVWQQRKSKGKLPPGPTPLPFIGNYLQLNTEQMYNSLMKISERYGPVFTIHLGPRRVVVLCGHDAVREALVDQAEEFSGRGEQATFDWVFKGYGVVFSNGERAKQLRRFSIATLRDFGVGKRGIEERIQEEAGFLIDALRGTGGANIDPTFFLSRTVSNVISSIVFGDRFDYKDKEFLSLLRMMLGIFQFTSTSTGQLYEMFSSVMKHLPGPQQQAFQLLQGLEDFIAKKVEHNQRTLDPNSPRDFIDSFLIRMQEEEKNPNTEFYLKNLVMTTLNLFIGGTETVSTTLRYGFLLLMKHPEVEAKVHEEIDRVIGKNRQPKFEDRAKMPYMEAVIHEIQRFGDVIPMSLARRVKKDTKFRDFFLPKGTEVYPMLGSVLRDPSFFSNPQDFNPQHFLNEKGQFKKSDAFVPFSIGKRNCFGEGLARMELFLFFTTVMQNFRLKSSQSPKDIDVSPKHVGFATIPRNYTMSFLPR

[11] = target: T3, Solute carrier family 22 member 2 (Homo sapiens, UniProt O15244); assay: Inhibition of OCT2 (unknown origin)
T3 sequence (O15244 whole entry): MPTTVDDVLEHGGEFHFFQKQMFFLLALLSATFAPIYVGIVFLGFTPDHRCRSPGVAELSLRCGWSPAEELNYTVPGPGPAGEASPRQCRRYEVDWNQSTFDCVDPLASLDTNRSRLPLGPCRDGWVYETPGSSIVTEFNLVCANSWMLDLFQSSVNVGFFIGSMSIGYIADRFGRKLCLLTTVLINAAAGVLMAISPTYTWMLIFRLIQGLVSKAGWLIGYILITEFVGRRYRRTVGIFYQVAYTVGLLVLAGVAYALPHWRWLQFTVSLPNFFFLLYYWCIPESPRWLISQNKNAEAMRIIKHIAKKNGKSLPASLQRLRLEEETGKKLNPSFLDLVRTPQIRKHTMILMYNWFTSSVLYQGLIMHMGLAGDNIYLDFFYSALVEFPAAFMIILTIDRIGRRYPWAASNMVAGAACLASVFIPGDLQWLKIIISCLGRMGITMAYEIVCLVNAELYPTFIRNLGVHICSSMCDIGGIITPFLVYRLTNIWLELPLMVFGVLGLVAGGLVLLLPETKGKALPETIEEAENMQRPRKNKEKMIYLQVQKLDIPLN

[12] = target: T4, Amine oxidase [flavin-containing] B (Homo sapiens, UniProt P27338); assay: Inhibition of MAO-B (unknown origin)
T4 sequence (P27338 whole entry): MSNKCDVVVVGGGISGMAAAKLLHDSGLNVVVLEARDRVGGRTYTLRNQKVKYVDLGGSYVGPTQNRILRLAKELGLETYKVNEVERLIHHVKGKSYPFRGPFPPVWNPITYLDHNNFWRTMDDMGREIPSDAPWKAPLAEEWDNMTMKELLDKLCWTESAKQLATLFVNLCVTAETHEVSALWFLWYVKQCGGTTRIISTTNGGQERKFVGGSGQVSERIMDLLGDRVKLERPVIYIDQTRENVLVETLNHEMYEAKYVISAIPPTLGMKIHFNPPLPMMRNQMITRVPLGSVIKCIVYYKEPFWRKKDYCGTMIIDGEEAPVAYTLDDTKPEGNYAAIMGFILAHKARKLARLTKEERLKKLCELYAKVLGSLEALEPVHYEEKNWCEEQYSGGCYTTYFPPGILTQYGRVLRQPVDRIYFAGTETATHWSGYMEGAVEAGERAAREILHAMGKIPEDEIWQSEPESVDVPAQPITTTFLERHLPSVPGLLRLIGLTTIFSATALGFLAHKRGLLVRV
Outline: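 MAO-B inhibition measured in human liver microsomes, reported as pIC50.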

Voltage-gated inwardly rectifying potassium channel KCNH2, sequence (Q12809 whole entry): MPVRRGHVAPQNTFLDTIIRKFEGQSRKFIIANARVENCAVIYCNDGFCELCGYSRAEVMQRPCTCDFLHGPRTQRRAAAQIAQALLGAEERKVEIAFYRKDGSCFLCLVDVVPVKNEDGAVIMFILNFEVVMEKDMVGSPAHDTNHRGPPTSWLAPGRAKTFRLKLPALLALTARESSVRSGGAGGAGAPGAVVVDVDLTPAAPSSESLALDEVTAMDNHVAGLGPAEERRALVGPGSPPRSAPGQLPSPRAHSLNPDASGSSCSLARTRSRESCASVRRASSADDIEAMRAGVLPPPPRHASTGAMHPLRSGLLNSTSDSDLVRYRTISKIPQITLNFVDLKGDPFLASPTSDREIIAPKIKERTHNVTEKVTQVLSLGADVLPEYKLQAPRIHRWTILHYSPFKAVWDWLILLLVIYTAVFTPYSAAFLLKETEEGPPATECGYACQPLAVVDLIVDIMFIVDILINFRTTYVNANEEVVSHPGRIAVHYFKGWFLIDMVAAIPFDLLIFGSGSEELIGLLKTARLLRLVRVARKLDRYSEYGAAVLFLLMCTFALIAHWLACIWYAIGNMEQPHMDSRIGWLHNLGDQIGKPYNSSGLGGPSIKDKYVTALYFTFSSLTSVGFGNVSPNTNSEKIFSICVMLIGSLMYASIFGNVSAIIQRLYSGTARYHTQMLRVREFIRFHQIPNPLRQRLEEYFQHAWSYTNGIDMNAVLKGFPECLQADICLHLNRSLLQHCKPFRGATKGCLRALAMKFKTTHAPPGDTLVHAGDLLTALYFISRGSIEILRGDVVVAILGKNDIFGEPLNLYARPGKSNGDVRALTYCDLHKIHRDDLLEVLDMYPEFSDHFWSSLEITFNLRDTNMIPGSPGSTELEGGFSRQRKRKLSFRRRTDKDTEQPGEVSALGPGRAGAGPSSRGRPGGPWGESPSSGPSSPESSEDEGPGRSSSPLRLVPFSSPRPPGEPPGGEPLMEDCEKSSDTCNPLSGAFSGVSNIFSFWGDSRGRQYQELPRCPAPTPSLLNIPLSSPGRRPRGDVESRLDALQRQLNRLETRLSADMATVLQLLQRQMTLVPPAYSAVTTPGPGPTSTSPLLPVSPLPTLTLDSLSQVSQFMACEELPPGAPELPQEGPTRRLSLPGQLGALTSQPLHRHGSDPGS

- Vd [1]: 2 L/kg
- Tmax [3]: 45 min
- Cmax [4]: 226 ng/mL
- IC50 (Cytochrome P450 1A2): 13 µM
- Vd [7]: 2 L/kg
- Cmax [8]: 705 ng/mL
- Papp [10]: 38.6 ×10⁻⁶ cm/s
- IC50 (Cytochrome P450 2A6): > 100 µM
- inhibition (INH) [11]: Not Active
- IC50 [12]: 0.00398 µM
SMILES: Cl.NC(=O)[C@@H]1CC[C@H](c2ccc(OCc3ccccc3F)cc2)N1 [RAXATRIGINE HYDROCHLORIDE]
- Activity (Rattus norvegicus): Active
- Cp(f) [2]: 23.4 ng/mL
- Activity [5]: Toxic
- Activity [6]: Non-Toxic
- IC50 [9]: 12.6 µM
